{"source": "ChEMBL document CHEMBL1122340", "about": "“11,12-secoprostaglandins. 6. Interphenylene analogues of acylhydroxyalkanoic acids and related compounds as renal vasodilators” (1983)", "key": {"Canis familiaris [1]": {"system": "Canis familiaris", "assay": "Percentage change in renal resistance in anesthetized dogs", "format": "functional, Canis lupus familiaris", "procedure,_shortened": "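Anesthetized dogs, femoral artery and vein catheterized for BP and iv injection; at least 30 min recovery after surgery. Mean renal blood flow and mean arterial BP sampled at 1-min intervals over a 30-min control period, then 500 µg/kg given iv bolus in aqueous solution as Na salt, monitored 30 min more. Renal resistance = mean BP / mean RBF. Two dogs per compound; saline placebo in three dogs.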"}, "Canis familiaris [2]": {"system": "Canis familiaris", "assay": "Mean arterial blood pressure in conscious dog at 2-3 h after 5 mg/kg (po) compound administration", "format": "functional, Canis lupus familiaris", "procedure,_shortened": "(§1)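 Conscious dogs, 3 per group. Dose 5 mg/kg given orally in a gelatin capsule; lactose capsule as placebo. Renal blood flow (flow meters), arterial pressure (transducer) and heart rate recorded digitally every 2 min through a 30-min predrug control period and 5 h postdose. Readings averaged for the control period and for each posttreatment hour; means ± SE.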"}, "Canis familiaris [3]": {"system": "Canis familiaris", "assay": "Mean renal blood flow (RBF) in conscious dog at 4-5 hr after 5 mg/kg (po)", "format": "functional, Canis lupus familiaris, Kidney", "procedure,_shortened": "as §1"}, "Canis familiaris [4]": {"system": "Canis familiaris", "assay": "Mean heart rate in conscious dog at 4-5 hr after 5 mg/kg (po) compound administration", "format": "functional, Canis lupus familiaris", "procedure,_shortened": "as §1"}, "Canis familiaris [5]": {"system": "Canis familiaris", "assay": "Mean heart rate in conscious dog at 3-4 h after 5 mg/kg (po) compound administration", "format": "functional, Canis lupus familiaris", "procedure,_shortened": "as §1"}, "Canis familiaris [6]": {"system": "Canis familiaris", "assay": "Mean heart rate in conscious dog at 1-2 hr after 5 mg/kg (po) compound administration", "format": "functional, Canis lupus familiaris", "procedure,_shortened": "as §1"}, "Canis familiaris [7]": {"system": "Canis familiaris", "assay": "Mean renal blood flow in (RBF) conscious dog at 3-4 hr after 5 mg/kg (po)", "format": "functional, Canis lupus familiaris, Kidney", "procedure,_shortened": "as §1"}, "Canis familiaris [8]": {"system": "Canis familiaris", "assay": "Mean arterial blood pressure in conscious dog at 0-1 hr after 5 mg/kg (po) compound administration", "format": "functional, Canis lupus familiaris", "procedure,_shortened": "as §1"}, "Canis familiaris [9]": {"system": "Canis familiaris", "assay": "Mean arterial blood pressure in conscious dog at 4-5 h after 5 mg/kg (po) compound administration", "format": "functional, Canis lupus familiaris", "procedure,_shortened": "as §1"}, "Canis familiaris [10]": {"system": "Canis familiaris", "assay": "Mean heart rate in conscious dog at 0-1 hr after 5 mg/kg (po) compound administration", "format": "functional, Canis lupus familiaris", "procedure,_shortened": "as §1"}, "Canis familiaris [11]": {"system": "Canis familiaris", "assay": "Mean heart rate in conscious dog at 2-3 hr after 5 mg/kg (po) compound administration", "format": "functional, Canis lupus familiaris", "procedure,_shortened": "as §1"}, "Canis familiaris [12]": {"system": "Canis familiaris", "assay": "Mean renal blood flow (RBF) in conscious dog at 1-2h after 5 mg/kg (po)", "format": "functional, Canis lupus familiaris, Kidney", "procedure,_shortened": "as §1"}, "Canis familiaris [13]": {"system": "Canis familiaris", "assay": "Mean arterial blood pressure in conscious dog at 1-2 hr after 5 mg/kg (po) compound administration", "format": "functional, Canis lupus familiaris", "procedure,_shortened": "as §1"}, "Canis familiaris [14]": {"system": "Canis familiaris", "assay": "Mean renal blood (RBF) flow in conscious dog at 0-1 hr after 5 mg/kg (po)", "format": "functional, Canis lupus familiaris, Kidney", "procedure,_shortened": "as §1"}, "Canis familiaris [15]": {"system": "Canis familiaris", "assay": "Mean renal blood flow (RBF) in conscious dog at 2-3 hr after 5 mg/kg (po)", "format": "functional, Canis lupus familiaris, Kidney", "procedure,_shortened": "as §1"}, "Canis familiaris [16]": {"system": "Canis familiaris", "assay": "Mean arterial blood pressure in conscious dog at 3-4 h after 5 mg/kg (po) compound administration", "format": "functional, Canis lupus familiaris", "procedure,_shortened": "as §1"}}}
{"smiles": "CCCCCC(O)CCCC(CCCc1cccc(C(=O)O)c1)C(C)=O", "note": "(stereo unspecified)", "values": [{"measurement": "Change", "setting": "Canis familiaris [1]", "result": -20, "unit": "%"}]}
{"smiles": "CCCCCC(O)CCCN(CCCc1ccc(C(=O)O)cc1)S(C)(=O)=O", "note": "(stereo unspecified)", "values": [{"measurement": "Change", "setting": "Canis familiaris [1]", "result": 5, "unit": "%"}]}
{"smiles": "CCCCCC(O)CCCC(CCCc1ccc(C(=O)O)cc1)C(C)=O", "note": "(stereo unspecified)", "values": [{"measurement": "MABP", "setting": "Canis familiaris [2]", "result": 97, "unit": "mmHg"}, {"measurement": "RBF", "setting": "Canis familiaris [3]", "result": 124, "unit": "mL/min"}, {"measurement": "HR", "setting": "Canis familiaris [4]", "result": 68, "unit": "beats min-1"}, {"measurement": "HR", "setting": "Canis familiaris [5]", "result": 64, "unit": "beats min-1"}, {"measurement": "HR", "setting": "Canis familiaris [6]", "result": 73, "unit": "beats min-1"}, {"measurement": "RBF", "setting": "Canis familiaris [7]", "result": 139, "unit": "mL/min"}, {"measurement": "MABP", "setting": "Canis familiaris [8]", "result": 116, "unit": "mmHg"}, {"measurement": "MABP", "setting": "Canis familiaris [9]", "result": 106, "unit": "mmHg"}, {"measurement": "HR", "setting": "Canis familiaris [10]", "result": 74, "unit": "beats min-1"}, {"measurement": "HR", "setting": "Canis familiaris [11]", "result": 74, "unit": "beats min-1"}, {"measurement": "RBF", "setting": "Canis familiaris [12]", "result": 194, "unit": "mL/min"}, {"measurement": "Change", "setting": "Canis familiaris [1]", "result": -47, "unit": "%"}, {"measurement": "MABP", "setting": "Canis familiaris [13]", "result": 106, "unit": "mmHg"}, {"measurement": "RBF", "setting": "Canis familiaris [14]", "result": 137, "unit": "mL/min"}, {"measurement": "RBF", "setting": "Canis familiaris [15]", "result": 173, "unit": "mL/min"}, {"measurement": "MABP", "setting": "Canis familiaris [16]", "result": 95, "unit": "mmHg"}]}
{"smiles": "CCCCCC(O)CCCC(Cc1ccc(CCC(=O)O)cc1)C(C)=O", "note": "(stereo unspecified)", "values": [{"measurement": "Change", "setting": "Canis familiaris [1]", "result": 13, "unit": "%"}]}
{"smiles": "CC(=O)C(CCCc1ccc(C(=O)O)cc1)CCCC1(O)CCCCC1", "note": "(stereo unspecified)", "values": [{"measurement": "Change", "setting": "Canis familiaris [1]", "result": -42, "unit": "%"}]}
{"smiles": "CS(=O)(=O)N(CCCc1ccc(C(=O)O)cc1)CCCC1(O)CCCCC1", "values": [{"measurement": "Change", "setting": "Canis familiaris [1]", "result": -7, "unit": "%"}]}
{"smiles": "CS(=O)(=O)N(CC#CC1(O)CCCCC1)CCCc1ccc(C(=O)O)cc1", "values": [{"measurement": "Change", "setting": "Canis familiaris [1]", "result": -10, "unit": "%"}]}
{"smiles": "CCCCCC(O)CCCC(CCCc1ccc(C(=O)O)cc1)C(C)O", "note": "(stereo unspecified)", "values": [{"measurement": "Change", "setting": "Canis familiaris [1]", "result": -19, "unit": "%"}]}
{"smiles": "CCCCCC(O)CCCC(CCCCc1ccccc1C(=O)O)C(C)=O", "note": "(stereo unspecified)", "values": [{"measurement": "Change", "setting": "Canis familiaris [1]", "result": 19, "unit": "%"}]}
{"smiles": "CCCOCC(O)CCCC(CCCc1ccc(C(=O)O)cc1)C(C)=O", "note": "(stereo unspecified)", "values": [{"measurement": "Change", "setting": "Canis familiaris [1]", "result": -43, "unit": "%"}]}
{"smiles": "CCCCCC(O)CCCC(CCCCc1ccc(C(=O)O)cc1)C(C)=O", "note": "(stereo unspecified)", "values": [{"measurement": "Change", "setting": "Canis familiaris [1]", "result": 18, "unit": "%"}]}
